KCNQ1 block: blocks the human KCNQ1 potassium channel; P51787; CHO-K1 KCNQ1, FluxOR thallium flux fluorescence; hits give high values; B-score at 10 µM; actives 1.3% (n = 310,000);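 active means compounds whose thallium flux B-score, printed positive for inhibition, exceeds three library SD while starting fluorescence stays within three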;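 further: channel opened by potassium depolarization with thallium stimulus after 20 min compound exposure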
KCNK3 block: human KCNK3 channel inhibition, primary screen | O14649 | CHO-KCNK3 thallium flux, FluxOR fluorescence; hits give low values | B-score at 10 µM | actives 0.84% (n = 340,000) | AID 602410;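 active means B-score under library mean minus 4 SD, starting fluorescence ratio at most library mean plus 5 SD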;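 further: more negative B-score means stronger inhibition of thallium flux through KCNK3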
hERG protect: compounds protecting human hERG from proarrhythmic drug block. Q12809. CHO-hERG, FluxOR thallium flux, dofetilide IC70 present. activation (rescue from dofetilide block), less the hit threshold, % at 10 µM. actives 0.51% (n = 310,000);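 active means activation above the mean of controls blocked by dofetilide plus 5 SD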;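 further: thallium influx through hERG after potassium depolarization seen as dye fluorescence rise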
KCNQ1 pot: potentiators or activators of human KCNQ1 potassium channel; P51787; CHO-K1 KCNQ1, thallium flux FluxOR fluorescence; hits give high values; B-score at 10 µM; actives 0.35% (n = 310,000); AID 2648;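 active means fluorescence ratio B-score, a plate-corrected score, at least three library SD, with initial intensity B-score within 5 SD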
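Assay system: CHO-K1 cells stably expressing KCNQ1. Medium: assay buffer for compound exposure, DMSO matched across wells. Timing: 37 °C overnight plating, 90-min dark dye load, 20-min compound pretreatment. Signal: kinetic FluxOR fluorescence, 10 s baseline plus 110 s post-stimulus.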
KCNK9 block: human KCNK9 channel inhibition. HEK293 KCNK9, FluxOR thallium flux fluorescence; hits give low values. actives 1.2% (n = 310,000). Q9NPC2. B-score at 10 µM;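 active means ratio B-score over 3 SD below the library mean, with starting fluorescence within 5 SD of its mean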;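 further: negative B-score means less thallium flux so channel inhibition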
KCNK9 inh conf: human KCNK9 inhibitor confirmation. shares compounds with KCNK9 block. HEK293 KCNK9 cells, FluxOR thallium flux fluorescence. inhibition, % at 10 µM. actives 43% (n = 4,900);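 active means thallium signal inhibited by more than 5 SD of the compound-free buffer control wells, on both duplicate plates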;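 further: 0% = assay buffer control wells without compound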
Kir2-1 spec: mouse Kir2.1 off-target activity of KCNK9 modulators. inhibition, % at 10 µM. Kir2.1 cells, FluxOR thallium flux fluorescence. actives 4% (n = 4,900). shares compounds with KCNK9 block;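 active means thallium signal drop more than 5 SD beyond the mean of the no-compound control wells, seen in both duplicate plates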;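 further: signal is fluorescence rise after thallium addition divided by baseline fluorescence; plate controls were assay buffer only for no effect and full block by chlorpromazine control for full effect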
Target sequence (P35561 whole entry, looked up): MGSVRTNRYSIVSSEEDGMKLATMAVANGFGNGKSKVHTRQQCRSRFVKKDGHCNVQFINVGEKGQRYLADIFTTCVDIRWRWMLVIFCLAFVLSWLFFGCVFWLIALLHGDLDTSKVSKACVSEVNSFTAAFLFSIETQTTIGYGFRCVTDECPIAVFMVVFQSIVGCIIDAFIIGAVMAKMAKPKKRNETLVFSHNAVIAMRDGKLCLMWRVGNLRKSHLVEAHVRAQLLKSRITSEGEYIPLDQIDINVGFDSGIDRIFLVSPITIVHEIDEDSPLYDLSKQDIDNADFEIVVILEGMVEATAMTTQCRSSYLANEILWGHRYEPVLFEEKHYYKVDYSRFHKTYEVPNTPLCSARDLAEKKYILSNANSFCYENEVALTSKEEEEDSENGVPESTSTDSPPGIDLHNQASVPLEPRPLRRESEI
KCNK9 uninduced: second check of KCNK9 modulator effects in non-induced HEK293 cells; inhibition, % at 10 µM; shares compounds with KCNK9 block; AID 492997; FluxOR thallium flux; actives 40% (n = 4,900);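 active means thallium signal drop beyond 5 SD of the untreated control mean, on both duplicate plates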;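 further: plate controls were buffer only IC0 wells for no effect and SID17386958 at its maximal inhibitory level for full effect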
KCNK3 inh conf: confirmation of human KCNK3 two-pore domain potassium channel inhibitors | CHO-KCNK3 thallium flux, FluxOR fluorescence; 0% buffer, 100% carvedilol maximal block | shares compounds with KCNK3 block | actives 99% (n = 2,400) | ratio percent of control, % at 10 µM;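 active means ratio percent of control, averaged over triplicates, above buffer control mean plus 5 SD, cut at about 64% in these data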;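 further: ratio is the fluorescence rise from min to max over baseline after thallium stimulus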
KCNK3 uninduced: KCNK3 inhibitor counter-screen hit in non-induced cells. shares compounds with KCNK3 block. non-induced KCNK3 parental cells, FluxOR thallium flux; hits give low values. thallium flux ratio (lower = more inhibition) at 10 µM. actives 40% (n = 2,400). AID 651747;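 active means thallium flux ratio, averaged over three wells, more than 5 SD below the buffer control mean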;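 further: host cells are CHO cells without KCNK3 induction; ratio is peak minus trough fluorescence over baseline then normalized to buffer controls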
* marks the source's active call; other numbers are inactive results; i = inactive; · = no result given. Shown are actives, neighbours in structure and some others; about 3.1% of the full set was active somewhere.

SMILES | KCNQ1 block | KCNK3 block | hERG protect | KCNQ1 pot | KCNK9 block | KCNK9 inh conf | Kir2-1 spec | KCNK9 uninduced | KCNK3 inh conf | KCNK3 uninduced
CC(=O)Nc1cc2c3c(cccc3c1)-c1ccccc1-2 | · | i | · | · | · | · | · | · | · | ·
CCCOc1ccccc1Cn1c(=O)oc2ccc(C)cc21 | i | -8.7* | -18 | 16* | -10* | 52%* | i | 46%* | 115* | i
CCOc1ccc(C(C)=O)cc1CSc1nnc(-c2ccoc2C)n1N | i | i | -9 | i | -9.2* | 45%* | i | 30%* | · | ·
CCCCCCCc1ccc(-c2ccc(O)cc2)nc1 | i | i | -3 | i | i | i | i | i | · | ·
NC(N)=NC(=O)c1nc(Cl)c(N)nc1N | i | i | -7 | i | i | · | · | · | · | ·
COC(=O)C1=C(C)N(Cc2ccccc2)C(=NCCN2CCOCC2)N[C@H]1CCc1ccccc1 | · | i | · | · | · | · | · | · | · | ·
CC(C)N(Cc1nc(-c2ccc(Cl)cc2)no1)C(=O)CCC1CCCC1 | i | -11* | -20 | i | -14* | 66%* | i | 42%* | 118* | i
CCOc1ccc(C(=O)Nc2ccc(Cc3ccncc3)cc2)cc1Br | i | i | -4 | i | i | i | i | i | · | ·
COc1ccccc1C(=O)NCCC(=O)N(C)CC(=O)Nc1ccc(C)cc1 | i | i | -11 | i | i | · | · | · | · | ·
COc1cccc(-c2nn(C)c3sc(C(=O)NCc4ccc5c(c4)OCO5)cc23)c1 | i | -11* | -18 | i | -13* | 58%* | i | 24%* | 99* | i
O=C(CCS(=O)(=O)Cc1ccccc1F)N1CCc2ccccc2C1 | i | i | -3 | i | i | · | · | · | · | ·
O=C(COC(=O)c1c2c(nc3ccccc13)CCCC2)c1cccs1 | i | -12* | -18 | i | -10* | 54%* | i | i | 138* | 0.12*
CC(On1c(-c2ccccc2)nc2ccc(Cl)cc21)C(=O)O (stereo unspecified) | i | i | -10 | i | i | · | · | · | · | ·
O=CNCc1nc2ccccc2n1CCCc1ccccc1 | i | i | -8 | i | i | · | · | · | · | ·
CCC(C)n1c(SCC(=O)Nc2cc(C(C)(C)C)nn2-c2ccccc2)nc2ccccc2c1=O (stereo unspecified) | 10* | i | -5 | i | -8.2* | 40%* | i | 38%* | 105* | 0.13*
Cc1cccc(C)c1OCC(=O)Nc1oc(-c2ccccc2)c(-c2ccccc2)c1C#N | i | i | -4 | i | -17* | 32%* | i | 24%* | 119* | 0.15*
CC1=CC(=C(C#N)c2nc3ccccc3s2)C=C(C)N1c1ccc(F)cc1 | i | i | -2 | i | i | · | · | · | · | ·
CCCCCOC(=O)c1ccc(NC(=O)c2ccco2)cc1 | i | i | -7 | i | -12* | 49%* | i | i | 123* | 0.15*
CC(=O)n1cc([C@H]2C=C(C(=O)NCc3ccccc3)O[C@@H](OCc3ccc(CO)cc3)C2)c2ccccc21 | i | i | -10 | i | i | i | i | i | · | ·
OC1(c2ccc(OC(F)F)cc2)CSC(=Nc2cccnc2)N1C1CC1 (stereo unspecified) | i | i | -13 | i | i | · | · | · | · | ·
Cc1ccc(SCC(=O)O/N=C(\N)c2ccc([N+](=O)[O-])cc2)cc1 | i | i | -10 | i | i | i | i | i | · | ·
O=C(CCCN1C(=O)/C(=C/c2cccc(Br)c2)SC1=S)N1CCOCC1 | i | i | -8 | i | i | i | i | i | · | ·
CC1=C(C(=O)Nc2ccccc2)C(c2ccco2)C(C#N)=C(SCC(=O)Nc2cccc(C)c2C)N1 (stereo unspecified) | i | i | -7 | i | i | · | · | · | · | ·
CCN(CC)C(=O)C1CCCN(c2ccc([N+](=O)[O-])cc2/C=N/NC(=O)c2cccc(Br)c2)C1 (stereo unspecified) | i | i | -8 | i | -12* | 42%* | i | 32%* | 134* | 0.13*
Cc1ccc(-n2nc(C)c(C(=O)N3CCN(C(=O)c4ccco4)CC3)c2-n2cccc2)cc1 | i | i | -10 | i | i | · | · | · | · | ·
SMILES | KCNQ1 block | KCNK3 block | hERG protect | KCNQ1 pot | KCNK9 block | KCNK9 inh conf | Kir2-1 spec | KCNK9 uninduced | KCNK3 inh conf | KCNK3 uninduced
Cn1cccc1-c1nc2ccc(NC(=O)c3cccs3)cc2[nH]1 | i | -12* | -22 | i | -10* | 46%* | i | i | 141* | 0.13*
CCN(C(=O)CN1C(=O)COc2ccc(S(=O)(=O)N3CCCCCC3)cc21)c1cccc(C)c1 | i | -8.8* | -11 | i | -12* | 44%* | i | 24%* | 120* | i
O=S1(=O)C=C(Oc2ccc3ccccc3c2)c2ccccc21 | i | -9.7* | -16 | i | -9.6* | 40%* | i | 42%* | 107* | i
COc1cc2c(cc1OC)C(c1cccc([N+](=O)[O-])c1)N(C(=O)c1ccc(F)cc1)CC2 (stereo unspecified) | 11* | -11* | -12 | i | -17* | 74%* | i | 38%* | 96* | 0.15*
CCOC(=O)COc1c(OC)cc(Cl)cc1C1Nc2ccccc2C(=O)N1c1ccccc1 (stereo unspecified) | i | -11* | -6 | i | -11* | 56%* | i | 36%* | 107* | 0.14*
Cc1c(C)c2cc(Cl)c(OCC(=O)N3CCN(c4ccc(F)cc4)CC3)cc2oc1=O | i | i | -2 | i | i | · | · | · | · | ·
CCCN1CCC(NC(=O)C2CCCCC2C(=O)O)CC1 (stereo unspecified) | i | i | -4 | i | i | · | · | · | · | ·
O=c1ccc2ccc(OCCOc3cccc(Cl)c3)cc2o1 | i | i | -16 | i | -9.5* | 32%* | i | 42%* | 100* | i
O=C(Nc1cccc(NC(=O)c2ccccc2Cl)c1)c1cccs1 | i | i | -2 | i | -13* | 57%* | i | 28%* | 112* | i

Bioassay records: PubChem BioAssay, Johns Hopkins Ion Channel Center
